Test results taken from article PMC2574997 (Journal of medicinal chemistry, 2008).
Where two headings read alike, the source gives them in different places.

How the values were obtained:
[1] = target: PKCα (Mus musculus, UniProt P20444); test: Competition with [3H]PDBU binding to PKCα; details: for Ratio Ki crude/Ki pure: relative to unresolved library E/Z mixture
In short: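 Partially purified mouse PKCα; test compound in DMSO competed with [3H]PDBU. Pure compounds ran 6–7 ligand concentrations; ID50 from sigmoidal fit; Ki = ID50/(1+L/Kd). Crude library mixtures (unresolved E/Z) were tested at a single 1 μM, with Ki calculated from that concentration. The ratio compares crude with pure Ki. Triplicates per concentration; ≥3 independent experiments; mean ± SEM.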

[2] = system: α-secretase; test: α-Secretase activation, secreted sAPPα by immunoblot densitometry in W4 cells; format: cell-based, rat; details: crude sample or control, 1 μM
[3] = system: LNCaP cells; test: Apoptosis and radiosensitization in LNCaP cells; format: cell-based, human; details: 10 and 20 μM, 16 h pretreatment, 24 h post radiation (20 Gy)
In short: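 LNCaP human prostate cancer cells were grown at 37°C, 5% CO2 in RPMI-1640 with 10% FCS, 2 mM L-glutamine, antibiotics and 10 mM HEPES (pH 7.2). FCS was replaced by 0.2% human albumin 24 h before the experiment. Cells were pretreated 16 h with test compound (10 or 20 μM), then irradiated (20 Gy). They were fixed 24 h later and stained with bis-benzimide. Cells with ≥3 apoptotic bodies were scored apoptotic by fluorescence microscopy. Mean of two experiments ± standard deviation.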

[4] = system: JB6 cells; test: Anchorage independent transformation in soft agar; format: cell-based, Balb/C; details: DAG-lactone 100 ng/mL, 14 days, normalized to TPA 10 ng/mL; L2-C11: both E- and Z-isomers
In short: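 JB6 cells (10^4) suspended in 0.33% top agar containing DMSO, TPA (10 ng/mL) or test compound (100 ng/mL), layered over 0.5% bottom agar also containing compound. Anchorage-independent colonies counted after 14 days by automated image analysis; colonies >8 cells scored as transformed. Four independent plates seeded. Mean colony number reported relative to TPA as 100%.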

[5] = system: AP-1; test: AP-1 luciferase assay; format: cell-based, Balb/C; details: pure DAG-lactone 100 ng/mL, 18 h, normalized to TPA 10 ng/mL; L2-C11: both E- and Z-isomers
[6] = system: MCF-10A cells; test: Cellular motility assay; format: cell-based, human; details: pure compounds, dose response, total area, 20 h
[7] = system: GFP-tagged PKCα, β, δ and ε; test: Translocation of GFP-tagged PKC isoforms in CHO cells; format: cell-based, Chinese hamster; details: living CHO cells, 300 nM, confocal microscopy
In short: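 PKC isoforms were subcloned into a modified pEGFP-N1 plasmid to give GFP-tagged proteins, which were over-expressed in CHO cells. Localization was followed in real time by confocal microscopy before and after ligand treatment, with membrane translocation from cytosol taken as activation.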

[8] = Library 1, pure sample = Z-isomer
[9] = Library 1, pure sample = E-isomer
[10] = Library 2, pure sample = E-isomer

| Compound | Ratio Ki crude/Ki pure [1, 9] | Ratio Ki crude/Ki pure [1, 10] | other results |
| --- | --- | --- | --- |
| CCCCCC/C=C1/CC(CO)(COC(=O)c2c(C(C)C)cc(C(C)C)cc2C(C)C)OC1=O (centres unmarked) [L1-A12, (Z)-[4-Heptylidene-2-(hydroxymethyl)-5-oxo-2-2,3-dihydrofuryl]methyl 2,4,6-tris(methylethyl)benzoate] | – | – | Ratio Ki crude/Ki pure [1, 8]: 50.4 |
| CCCCC(/C=C1/CC(CO)(COC(=O)c2ccc(N(C)C)cc2)OC1=O)CC (centres unmarked) [L1-B5, (Z)-[4-(2-Ethylhexylidene)-2-(hydroxymethyl)-5-oxo-2-2,3-dihydrofuryl]methyl 4-(dimethylamino)benzoate] | – | – | Ratio Ki crude/Ki pure [1, 8]: 3.4 |
| CCCCC(/C=C1/CC(CO)(COC(=O)c2ccc([N+](=O)[O-])cc2)OC1=O)CC (centres unmarked) [L1-B8, (Z)-[4-(2-Ethylhexylidene)-2-(hydroxymethyl)-5-oxo-2-2,3-dihydrofuryl]methyl 4-nitrobenzoate] | – | – | Ratio Ki crude/Ki pure [1, 8]: 1.4 |
| CCCCC(CC)C(=O)OCC1(CO)C/C(=C\c2ccc(N(C)C)cc2)C(=O)O1 (centres unmarked) [L1-E2, (E)-(4-{[4-(Dimethylamino)phenyl]methylene}-2-(hydroxymethyl)-5-oxo-2-2,3-dihydrofuryl)methyl 2-ethylhexanoate] | 7.4 | – | – |
| CN(C)c1ccc(/C=C2\CC(CO)(COC(=O)c3ccc(N(C)C)cc3)OC2=O)cc1 (centres unmarked) [L1-E5, (E)-(4-{[4-(Dimethylamino)phenyl]methylene}-2-(hydroxymethyl)-5-oxo-2-2,3-dihydrofuryl)methyl 4-(dimethylamino)benzoate] | 10.6 | – | – |
| COc1ccc(C(=O)OCC2(CO)C/C(=C\c3ccc(N(C)C)cc3)C(=O)O2)cc1 (centres unmarked) [L1-E6, (E)-(4-{[4-(Dimethylamino)phenyl]methylene}-2-(hydroxymethyl)-5-oxo-2-2,3-dihydrofuryl)methyl 4-methoxybenzoate] | 8.7 | – | α-secretase activity (sAPPα) relative to untreated cells (100%) [2]: 177% |
| CN(C)c1ccc(/C=C2\CC(CO)(COC(=O)c3ccc([N+](=O)[O-])cc3)OC2=O)cc1 (centres unmarked) [L1-E8, (E)-(4-{[4-(Dimethylamino)phenyl]methylene}-2-(hydroxymethyl)-5-oxo-2-2,3-dihydrofuryl)methyl 4-nitrobenzoate] | 5.8 | – | – |
| COc1ccc(/C=C2\CC(CO)(COC(=O)c3ccc(N(C)C)cc3)OC2=O)cc1 (centres unmarked) [L1-F5, (E)-{2-(Hydroxymethyl)-4-[(4-methoxyphenyl)methylene]-5-oxo-1-2,3-dihydrofuryl}methyl 4-(dimethylamino)benzoate] | 7.5 | – | – |
| COc1ccc(/C=C2\CC(CO)(COC(=O)c3ccc(OC)cc3)OC2=O)cc1 (centres unmarked) [L1-F6, (E)-{2-(Hydroxymethyl)-4-[(4-methoxyphenyl)methylene]-5-oxo-1-2,3-dihydrofuryl}methyl 4-methoxybenzoate] | 2.6 | – | – |
| O=C1OC(CO)(COC(=O)c2ccc([N+](=O)[O-])cc2)C/C1=C\c1ccc([N+](=O)[O-])cc1 (centres unmarked) [L1-H8, (E)-{2-(Hydroxymethyl)-4-[(4-nitrophenyl)methylene]-5-oxo-2-2,3-dihydrofuryl}methyl 4-nitrobenzoate] | 5.2 | – | – |
| CC(C)C(=O)OCC1(CO)C/C(=C/c2ccccc2C(F)(F)F)C(=O)O1 (centres unmarked) [L2-A1, (Z)-(2-(Hydroxymethyl)-5-oxo-4-{[2-(trifluoromethyl)phenyl]-methylene}-2-2,3-dihydrofuryl)methyl 2-methylpropanoate] | – | – | Ratio Ki crude/Ki pure ([1]; Library 2, pure sample = Z-isomer): 0.51 |
| CCCC(CCC)C(=O)OCC1(CO)C/C(=C\c2ccc(C(F)(F)F)cc2)C(=O)O1 (centres unmarked) [L2-B4, (E)-(2-(Hydroxymethyl)-5-oxo-4-{[4-(trifluoromethyl)phenyl]methylene}-2-2,3-dihydrofuryl)methyl 2-propylpentanoate] | – | 5.6 | induction of apoptosis [3]: induction of apoptosis; transforming activity (anchorage independent colonies) [4]: minimal transforming properties; AP-1 activation (AP-1 dependent luciferase activity) [5]: very strong AP-1 transcription factor activation |
| (E)-{4-[(3-Chloro-4-fluorophenyl)methylene]-2-(hydroxymethyl)-5-oxo-2-2,3-dihydrofuryl}methyl 2-propylpentanoate [L2-B11] | – | 6.3 | Ki ([1]; read-out: Pure Sample Ki, Library 2 pure compound, E-isomer): 3.38 ± 0.15 nM |

More lines, main results first:

| Ratio Ki crude/Ki pure [1, 9] | Ratio Ki crude/Ki pure [1, 10] | Compound | other results |
| --- | --- | --- | --- |
| 32.0 | – | COc1ccc(/C=C2\CC(CO)(COC(=O)c3c(C)cc(C)cc3C)OC2=O)cc1 (centres unmarked) [L1-F11, (E)-{2-(Hydroxymethyl)-4-[(4-methoxyphenyl)methylene]-5-oxo-2-2,3-dihydrofuryl}methyl 2,4,6-trimethylbenzoate] | – |
| 24.6 | – | COc1ccc(/C=C2\CC(CO)(COC(=O)c3c(C(C)C)cc(C(C)C)cc3C(C)C)OC2=O)cc1 (centres unmarked) [L1-F12, (E)-{2-(Hydroxymethyl)-4-[(4-methoxyphenyl)methylene]-5-oxo-2-2,3-dihydrofuryl}methyl 2,4,6-tris(methylethyl)benzoate] | – |
| 2.7 | – | COc1ccc(C(=O)OCC2(CO)C/C(=C\c3ccc([N+](=O)[O-])cc3)C(=O)O2)cc1 (centres unmarked) [L1-H6, (E)-{2-(Hydroxymethyl)-4-[(4-nitrophenyl)methylene]-5-oxo-2-2,3-dihydrofuryl}methyl 4-methoxybenzoate] | – |
| – | 3.0 | CCCC(CCC)C(=O)OCC1(CO)C/C(=C\c2ccc(F)cc2)C(=O)O1 (centres unmarked) [L2-B7, (E)-{4-[(4-Fluorophenyl)methylene]-2-(hydroxymethyl)-5-oxo-2-2,3-dihydrofuryl}methyl 2-propylpentanoate] | induction of apoptosis [3]: induction of apoptosis; transforming activity (anchorage independent colonies) [4]: minimal transforming properties; AP-1 activation (AP-1 dependent luciferase activity) [5]: very strong AP-1 transcription factor activation |
| – | 3.8 | CCCC(CCC)C(=O)OCC1(CO)C/C(=C\c2ccc(F)c(Cl)c2)C(=O)O1 (centres unmarked) [L2-B10, (E)-{4-[(3-Chloro-4-fluorophenyl)methylene]-2-(hydroxymethyl)-5-oxo-2-2,3-dihydrofuryl}methyl 2-propylpentanoate] | – |
| – | 3.0 | CCCC(CCC)C(=O)OCC1(CO)C/C(=C\c2ccc(F)c(Br)c2)C(=O)O1 (centres unmarked) [L2-B12, (E)-{4-[(3-Bromo-4-fluorophenyl)methylene]-2-(hydroxymethyl)-5-oxo-2-2,3-dihydrofuryl}methyl 2-propylpentanoate] | induction of cell motility [6]: very weak effect on cell motility; Ki [1]: ~2 nM |
| – | 4.3 | CCCCC(CC)C(=O)OCC1(CO)C/C(=C\c2ccc(Cl)cc2)C(=O)O1 (centres unmarked) [L2-C8, (E)-{4-[(4-Chlorophenyl)methylene]-2-(hydroxymethyl)-5-oxo-2-2,3-dihydrofuryl}methyl 2-ethylhexanoate] | transforming activity (anchorage independent colonies) [4]: significant transforming activity; AP-1 activation (AP-1 dependent luciferase activity) [5]: able to induce AP-1 activation |
| – | 2.9 | CCCCC(CC)C(=O)OCC1(CO)C/C(=C\c2ccc(F)c(Br)c2)C(=O)O1 (centres unmarked) [L2-C12, (E)-{4-[(3-Bromo-4-fluorophenyl)methylene]-2-(hydroxymethyl)-5-oxo-2-2,3-dihydrofuryl}methyl 2-ethylhexanoate] | induction of cell motility [6]: induced cell motility; translocation of PKC isozymes α, β, δ and ε [7]: translocated very quickly |
| – | 5.8 | CCC(C(=O)OCC1(CO)C/C(=C\c2ccc(-c3ccc(C(F)(F)F)cc3)cc2)C(=O)O1)c1ccccc1 (centres unmarked) [L2-D6, (E)-[2-(Hydroxymethyl)-5-oxo-4-({4-[4-(trifluoromethyl)phenyl]phenyl}methylene)-2-2,3-dihydrofuryl]methyl 2-phenylbutanoate] | induction of cell motility [6]: mimics L2-C12 in terms of inducing cell motility |
| – | 1.8 | CC(C)(C)C(=O)OCC1(CO)C/C(=C\c2ccc(F)c(Cl)c2)C(=O)O1 (centres unmarked) [L2-F10, (E)-{4-[(3-Chloro-4-fluorophenyl)methylene]-2-(hydroxymethyl)-5-oxo-2-2,3-dihydrofuryl}methyl 2,2-dimethylpropanoate] | – |
